These results are taken from ChEMBL document CHEMBL4513216, “Probing the Open Global Health Chemical Diversity Library for Multistage-Active Starting Points for Next-Generation Antimalarials” (ACS Infect Dis, 2020).

A short description of the series: Toxicity liver stage against HepG2, at 10uM. The class given is cell-based. The arrangement: test concentration 10 uM, cell line HepG2-A16-CD81EGFP. As to conditions: human, HepG2-A16-CD81EGFP cells; read-out: INHIBITION
Put shortly:
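Uninfected HepG2-A16-CD81EGFP cells, 3 × 10^3 per well, 1536-well, plated on prespotted compound at 10 μM final, parasite-free screening media added to match infected plates; puromycin 10 μM positive, DMSO 0.5% negative; run in parallel with 48 h PbLuc assay at 37 °C, 5% CO2; viability by CellTiter-Glo luminescence, normalized to controls.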
Consider `CC(=O)N1CCN(C(=O)C[C@@H]2C[C@@H](C(C)C)[C@H](CC#N)C=C2C)CC1`, for which the cytotoxicity at 10 µM is -1.01%. For `O=C(NC[C@H]1O[C@H](Cc2cc(-c3ccccn3)on2)CC[C@@H]1O)C1CC1`, the cytotoxicity at 10 µM is -2.69%. `CC[C@@H](C)[C@H](NC(=O)NC1CCS(=O)(=O)C1)C(=O)NCc1ccncc1` (stereo partly specified): the cytotoxicity at 10 µM is -2.56%. For `O=S(=O)(NCC1(c2cccs2)CCCC1)c1cccnc1` the value was -2.56%. The value for `COc1ccc(CN2C[C@@H]3CN(C(=O)[C@H]4CCCO4)C[C@@H]3C2=O)cc1` was -0.0368%; that for `O=C(c1cccnc1)N1CCc2onc(CN3CCCC3)c2C1` was 4.86%. The value for `CN(C)C(=O)N1CC2(CCN(S(C)(=O)=O)CC2)c2ccccc21` was -121%; that for `Cc1nc(N(C)C)nc2c1COCC21CCN(C(=O)NCC(C)C)C1` (stereo unspecified) was 7.63%; that for `COCC1CN(C(=O)c2ccnnc2)Cc2ncnn2C1` (stereo unspecified) was -4.24%.

For `COc1ncccc1C(=O)N1CC[C@H]2C[C@@H](c3ccncn3)O[C@@H]2C1`, the cytotoxicity at 10 µM is -2.24%. The value for `Cc1nc(N2CCCC2)nc2c1CCN(C(=O)C1CCCCC1)CC2` was 3.16%; that for `CC(C)Oc1ccccc1C1CC(=O)Nc2nc(N3CCOCC3)sc21` (stereo unspecified) was 14.3%; that for `CC(C)(C)C(=O)N1CCCc2c(cnn2-c2ccccc2)C1` was 7.15%. `CC(C)NC(=O)Nc1ncc(-c2cccnc2)s1`: the cytotoxicity at 10 µM stood at 7.05%. For `O=C(NCC1(O)COCCN(Cc2ccc(O)cc2)C1)c1cnccn1` (stereo unspecified) the value was -12.8%. For `CCC(Nc1ncccn1)c1ccc(OC)cc1` (stereo unspecified) the value was -12.6%.

With `COc1ccc(C2(c3nc(-c4cccnc4)no3)CCOCC2)cc1`, the cytotoxicity at 10 µM was 13.9%. The value for `Cc1c(C[S+](C)[O-])cccc1NC(=O)c1cc(Cl)ccn1` (stereo unspecified) was 9.41%; that for `COc1ncccc1NC(=O)c1[nH]nc(C(C)C)c1Br` was 17.1%. With `Cn1ccnc1C(O)(CCNCc1ccc(Cl)o1)C(F)(F)F` (stereo unspecified), the cytotoxicity at 10 µM was 4.91%. In the case of `CC(C)(C)c1noc(CCC(=O)N(CC2CCOC2)C2CC2)n1` (stereo unspecified), the cytotoxicity at 10 µM is 2.66%. For `CCCN(Cc1cnn(C)c1)S(=O)(=O)c1cccc(F)c1C#N` the value was -9.04%; for `CC(C)c1nnc2n1CCN(Cc1ccc3c(c1)OCCO3)C2`, -0.234%. The value for `COC(=O)c1ccc(NC(=O)NC2CCc3[nH]ncc3C2)cc1` (stereo unspecified) was -11.2%. The value for `COc1nc(N2CCC(CC(N)=O)CC2)ncc1Br` was 2.99%. Turning to `CCOC(=O)C1(O)CCN(C(=O)Nc2cccc(CC)c2)CC1`, the cytotoxicity at 10 µM was -140%. On to `CC(=O)Nc1ccc(CNC(C)c2c(C)nn(C)c2C)cc1` (stereo unspecified), for which the cytotoxicity at 10 µM stood at 13%. As for `COC(=O)C(C)(C)NC(=O)c1cc2sc(N(C)C)nc2s1`, the cytotoxicity at 10 µM was -20.5%. For the compound `CC(=O)N1CCN(c2nc3c(cnn3C(C)(C)C)c(=O)[nH]2)CC1`, the cytotoxicity at 10 µM is -17.9%. For the compound `COc1ccc(CNC(Cn2cncn2)c2ccccc2)cc1O` (stereo unspecified), the cytotoxicity at 10 µM was -6.74%. For the compound `COC(=O)CNc1cc(C(=O)NCC(F)(F)F)cc(F)c1C`, the cytotoxicity at 10 µM was 6.05%. The value for `Cc1ncsc1CNc1ccn(Cc2ccccc2)n1` was 9.58%; that for `CC(C)(C)n1cc(NC(=O)C2CN(Cc3ccccc3)CCO2)cn1` (stereo unspecified) was 0.935%; that for `CC(C)c1noc(CNC2CCCN(Cc3noc(C4CC4)n3)C2)n1` (stereo unspecified) was -3.19%. As to `CCc1nnc2n1CCN(Cc1csc(-c3ccccc3F)n1)C2`, the cytotoxicity at 10 µM is -4.49%. The value for `Cn1cc(-c2csc(N3CCSCC3)n2)cn1` was -1.31%. For `N#Cc1ccccc1C(=O)Nc1cccc(CN2CCC(CO)CC2)c1` the value was -140%; for `O=C(CN1CCCC(Cn2cncn2)C1)Nc1cccnc1` (stereo unspecified), 2.01%. For `CN(C)C(CNC(=O)c1cccc(C(N)=O)c1)c1ccccc1Cl` (stereo unspecified) the value was -4.83%. As to `OCC1CCCN1c1cc(NCc2ccccn2)ncn1` (stereo unspecified), the cytotoxicity at 10 µM was -8.01%. The value for `Cc1cnn(CC2CCCN2C(=O)Cn2nc(C)c(Cl)c2C)c1` (stereo unspecified) was -11.3%.

As for `CN(CC(F)(F)F)C(=O)c1ccc(F)c(NS(C)(=O)=O)c1`, the cytotoxicity at 10 µM was -2.05%. Consider `Cc1ccc(C(C)(O)CNC(=O)c2sccc2OC(F)F)o1` (stereo unspecified), for which the cytotoxicity at 10 µM was -1.34%.

Regarding `CC1CN(c2ccc(CNC(=O)NCCO)cn2)CCO1` (stereo unspecified), the cytotoxicity at 10 µM was 6.15%. In the case of `O=C(CN1CCc2sccc2C1)Nc1nccs1`, the cytotoxicity at 10 µM was found to be 5.31%. For `O=C(CCn1ccccc1=O)Nc1ccc(I)cc1` the value was 7.27%; for `CC(C)OCCNC(=O)C1CCC(=O)N(C2CCCC2)C1` (stereo unspecified), -12.5%. As for `CCCc1cncnc1N1CCC2(CCC(=O)N(CCCO)C2)CC1`, the cytotoxicity at 10 µM amounted to 2.8%. Take `O=C1CN(CCCNC(=O)Nc2cccc(Cl)c2F)CCN1`: the cytotoxicity at 10 µM amounted to 15.2%.

On to `COc1cccc(-c2n[nH]c3c2CN(C(=O)c2oc(C)cc2C)CC3)c1`, for which the cytotoxicity at 10 µM was -3.17%. Take `COc1ccc(N2CCN(Cc3nc(CSC)no3)CC2=O)cc1`: the cytotoxicity at 10 µM came to 1.44%.

On to `CCCc1cc(NCCN2CCNC2=O)n2nccc2n1`, for which the cytotoxicity at 10 µM is -6.42%. For `CC(C)CC(NC(=O)c1cc(C2CC2)n[nH]1)c1ncnn1C` (stereo unspecified) the value was 4.93%; for `Cn1ccnc1-c1nc2cc(S(=O)(=O)N3CCCC3)ccc2n1C`, 5.05%; for `Cn1cc(Cl)c(C(=O)N2CCC(N3CCc4ccccc4C3)CC2)n1`, -2.27%. Regarding `CCc1noc(CN(CC)Cc2cc3cc(C)ccc3[nH]c2=O)n1`, the cytotoxicity at 10 µM is 2.7%. For the compound `CN(Cc1ccccc1)S(=O)(=O)N1C[C@H](C2CC2)[C@@H](N)C1`, the cytotoxicity at 10 µM is -159%. For `Cc1ccc(OC2(C(=O)O)CCN(C/C=C/c3ccco3)CC2)cc1` the value was -14.4%; for `Cc1nc(O)cc(CN2CC=C(c3cnn(-c4ccccc4)c3)CC2)n1`, -10.5%; for `Cn1cnnc1CN1CCC2(CCC(=O)N(Cc3ccccn3)C2)CC1`, 7.82%.

In the case of `COCCCN1CCC(c2nc3c([nH]2)CC(C)(C)CNC3=O)C1` (stereo unspecified), the cytotoxicity at 10 µM came out at 0.0531%. The value for `CN(CC(=O)N1CC(Oc2ccccc2Cl)C1)Cc1ccncc1` was -2.67%. For `O=C(Nc1nncs1)N1CCCN(C2CCCCC2)CC1` the value was 1.48%; for `O=C(NCc1cc2n(n1)CCCNC2)C1(c2ccc(Cl)cc2)CCC1`, -9.72%. For `CCCc1nc(C)cc(N2CCC3(CCC(=O)N(CC(N)=O)C3)CC2)n1`, the cytotoxicity at 10 µM was -8.38%. Take `CCN1CCN(CC(=O)N2CCOC(Cc3ccc(OC)cc3)C2)CC1` (stereo unspecified): the cytotoxicity at 10 µM is -2.77%.

Regarding `COc1cc(CNC2CCc3nc(C)nn3C2)cc2c1OCO2` (stereo unspecified), the cytotoxicity at 10 µM was -11.6%.

As to `COc1ccccc1OCCNC(=O)CN1CCc2cncnc2C1`, the cytotoxicity at 10 µM is -15.6%. For `CN(CCCc1cc(-c2ccccc2)no1)S(C)(=O)=O` the value was -14.4%; for `Cc1nc(C)n(CC2CCCN(Cc3cccc(C(N)=O)c3)C2)n1` (stereo unspecified), -29%. As to `CC(C)c1nc(C2CCCN(C(=O)CCc3cscn3)C2)no1` (stereo unspecified), the cytotoxicity at 10 µM is -17.2%. The value for `c1ccc(-c2nnc(CNC3CCCN(c4cccnn4)C3)o2)cc1` (stereo unspecified) was -9.45%.

On to `COc1ccc(NC(=O)NC(C)Cc2ccco2)cn1` (stereo unspecified), for which the cytotoxicity at 10 µM is -3.54%. Turning to `Cc1noc(C)c1CN1CCC(c2ccnn2CCO)CC1`, the cytotoxicity at 10 µM is -9.73%. Regarding `Cc1nnc2n1CCN(CCCS(=O)(=O)c1ccccc1)C2`, the cytotoxicity at 10 µM was -11.2%. For `Cc1ccc(N(C)S(=O)(=O)c2cc(C(=O)O)cs2)c(C)c1` the value was 1.82%; for `CN(CCNC(=O)NCc1ccsc1)C1CCCC1`, -12.4%; for `Cc1cnn(CC2CN(Cc3nc4ccccc4n3C)CCO2)c1` (stereo unspecified), 0.338%. As for `CC(C)Cc1cc(C(=O)NCCn2nc3ccccn3c2=O)[nH]n1`, the cytotoxicity at 10 µM was -16.3%. As to `c1coc(-c2nc(CN3CCn4c(nnc4C4CC4)C3)cs2)c1`, the cytotoxicity at 10 µM was -4.64%.

Consider `COc1cccc(CNC(=O)CN2CCCCC2Cn2cccn2)c1` (stereo unspecified), for which the cytotoxicity at 10 µM is 2.77%. On to `O=C(N1CCCC1)N1CCc2c(CNc3ncccn3)cncc2C1`, for which the cytotoxicity at 10 µM turned out to be 3.97%. The value for `COc1ccc(C(C)NCc2c[nH]nc2C)cc1OC` (stereo unspecified) was -3.75%; that for `c1snnc1CN1C[C@H]2CCC[C@@H](CN3CCOCC3)[C@H]2C1` was -116%; that for `CN(C)[C@@H]1CCN(c2ncc(F)cn2)[C@H]1Cc1ccncc1` was -1.96%. The value for `Cn1cccc1CN1CCC2(CCCN(C(=O)c3cccnc3)C2)CC1` was -147%; that for `O=C(Nc1ccccc1)C1CN(CC2CCOCC2)CC12CCOCC2` (stereo unspecified) was 1.65%. Turning to `COCC1CN(Cc2sccc2C)Cc2nnn(CC3CC3)c21` (stereo unspecified), the cytotoxicity at 10 µM worked out at 4.35%. The value for `CC(C)N1CCC2(C=C(C(=O)N(C)C)c3ccccc32)CC1` was 1.24%; that for `CC(=O)N1C(CN2CCCC2)C[C@@H]2CN(C(=O)c3ccoc3)CC[C@@H]21` (stereo partly specified) was -0.655%. The value for `COC1CC2(CCN(Cc3nccn3C)CC2)C1` was -133%; that for `CC(=O)N1CCS(=O)(=O)[C@@H]2CCN(CC(C)C)CC[C@@H]21` was -142%. For `Cn1nc(Cn2cccn2)c2c1CN(Cc1ccsc1)C2` the value was -148%; for `CN(C)CC1CN(C(=O)CCc2ccccc2)Cc2nccn2C1` (stereo unspecified), -121%. For `CC(C)CNC(=O)[C@H]1C[C@H]2CN(C(=O)NCC3CCCCC3)C[C@@H]1O2`, the cytotoxicity at 10 µM was -4.81%. Consider `CN1C(=O)[C@@H]2CC[C@H]1CN(C(=O)Nc1cccc3ccccc13)C2`, for which the cytotoxicity at 10 µM is -2.69%.
